# Assay results published in ChEMBL document CHEMBL4152188, “Design, synthesis and biological evaluation of C(4) substituted monobactams as antibacterial agents against multidrug-resistant Gram-negative bacteria” (Eur J Med Chem, 2018).
# Assays:
# Format in all cases: functional
# Klebsiella pneumoniae [1] = assay: Antibacterial activity against KPC-2 producing Klebsiella pneumoniae isolate 209632 after 18 hrs by CLSI broth microdilution method; conditions: isolate 209632, 18 h
# Pseudomonas aeruginosa [2] = assay: Antibacterial activity against IMP-4 producing Pseudomonas aeruginosa isolate 207272 after 18 hrs in presence of BPL by CLSI broth microdilution method; conditions: isolate 207272, 18 h
# Procedure, shortened: (§1)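 CLSI broth microdilution against clinical isolates (ESBL E. coli, KPC-2 MDR K. pneumoniae, IMP-4 MDR P. aeruginosa; five per species). Iron limitation: Mueller-Hinton broth supplemented with 16 mg/liter 2,2'-bipyridyl to complex iron and induce iron uptake systems. Read-out: MIC.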
# Klebsiella pneumoniae [3] = assay: Antibacterial activity against KPC-2 producing Klebsiella pneumoniae isolate 212423 after 18 hrs in presence of BPL by CLSI broth microdilution method; conditions: isolate 212423, 18 h; procedure, shortened: as §1
# Escherichia coli [4] = assay: Selectivity index, ratio of MIC for against extended-spectrum beta-lactamase producing Escherichia coli isolate 209285 to MIC for extended-spectrum beta-lactamase producing Escherichia coli isolate 209285 in presence of BPL
# Pseudomonas aeruginosa [5] = assay: Antibacterial activity against IMP-4 producing Pseudomonas aeruginosa isolate 209471 after 18 hrs in presence of BPL by CLSI broth microdilution method; conditions: isolate 209471, 18 h; procedure, shortened: as §1
# Klebsiella pneumoniae [6] = assay: Antibacterial activity against KPC-2 producing Klebsiella pneumoniae isolate 209735 after 18 hrs in presence of BPL by CLSI broth microdilution method; conditions: isolate 209735, 18 h; procedure, shortened: as §1
# Klebsiella pneumoniae [7] = assay: Antibacterial activity against KPC-2 producing Klebsiella pneumoniae isolate 209632 after 18 hrs in presence of BPL by CLSI broth microdilution method; conditions: isolate 209632, 18 h; procedure, shortened: as §1
# Escherichia coli [8] = assay: Selectivity index, ratio of MIC for against extended-spectrum beta-lactamase producing Escherichia coli isolate 208687 to MIC for extended-spectrum beta-lactamase producing Escherichia coli isolate 208687 in presence of BPL
# Escherichia coli [9] = assay: Antibacterial activity against extended-spectrum beta-lactamase producing Escherichia coli isolate 209285 after 18 hrs by CLSI broth microdilution method; conditions: isolate 209285, 18 h
# Escherichia coli [10] = assay: Selectivity index, ratio of MIC for against extended-spectrum beta-lactamase producing Escherichia coli isolate 106342 to MIC for extended-spectrum beta-lactamase producing Escherichia coli isolate 106342 in presence of BPL
# Klebsiella pneumoniae [11] = assay: Antibacterial activity against KPC-2 producing Klebsiella pneumoniae isolate 212423 after 18 hrs by CLSI broth microdilution method; conditions: isolate 212423, 18 h
# Klebsiella pneumoniae [12] = assay: Selectivity index, ratio of MIC for against KPC-2 producing Klebsiella pneumoniae isolate 212423 to MIC for against KPC-2 producing Klebsiella pneumoniae isolate 212423 in presence of BPL
# Pseudomonas aeruginosa [13] = assay: Antibacterial activity against IMP-4 producing Pseudomonas aeruginosa isolate 208247 after 18 hrs by CLSI broth microdilution method; conditions: isolate 208247, 18 h
# Escherichia coli [14] = assay: Selectivity index, ratio of MIC for against Escherichia coli isolate 210737 to MIC for Escherichia coli isolate 210737 in presence of BPL
# Escherichia coli [15] = assay: Antibacterial activity against Escherichia coli isolate 210737 after 18 hrs by CLSI broth microdilution method; conditions: isolate 210737, 18 h
# Escherichia coli [16] = assay: Antibacterial activity against extended-spectrum beta-lactamase producing Escherichia coli isolate 212648 after 18 hrs in presence of BPL by CLSI broth microdilution method; conditions: isolate 212648, 18 h; procedure, shortened: as §1
# Escherichia coli [17] = assay: Antibacterial activity against extended-spectrum beta-lactamase producing Escherichia coli isolate 208687 after 18 hrs by CLSI broth microdilution method; conditions: isolate 208687, 18 h
# Klebsiella pneumoniae [18] = assay: Selectivity index, ratio of MIC for against KPC-2 producing Klebsiella pneumoniae isolate 209735 to MIC for against KPC-2 producing Klebsiella pneumoniae isolate 209735 in presence of BPL
# Escherichia coli [19] = assay: Selectivity index, ratio of MIC for against extended-spectrum beta-lactamase producing Escherichia coli isolate 212648 to MIC for extended-spectrum beta-lactamase producing Escherichia coli isolate 212648 in presence of BPL
# Pseudomonas aeruginosa [20] = assay: Antibacterial activity against IMP-4 producing Pseudomonas aeruginosa isolate 209321 after 18 hrs in presence of BPL by CLSI broth microdilution method; conditions: isolate 209321, 18 h; procedure, shortened: as §1
# Klebsiella pneumoniae [21] = assay: Selectivity index, ratio of MIC for against KPC-2 producing Klebsiella pneumoniae isolate 212229 to MIC for against KPC-2 producing Klebsiella pneumoniae isolate 212229 in presence of BPL
# Klebsiella pneumoniae [22] = assay: Antibacterial activity against KPC-2 producing Klebsiella pneumoniae isolate 209735 after 18 hrs by CLSI broth microdilution method; conditions: isolate 209735, 18 h
# Klebsiella pneumoniae [23] = assay: Antibacterial activity against KPC-2 producing Klebsiella pneumoniae isolate 212232 after 18 hrs by CLSI broth microdilution method; conditions: isolate 212232, 18 h
# Escherichia coli [24] = assay: Antibacterial activity against Escherichia coli isolate 210737 after 18 hrs in presence of BPL by CLSI broth microdilution method; conditions: isolate 210737, 18 h; procedure, shortened: as §1
# Pseudomonas aeruginosa [25] = assay: Antibacterial activity against IMP-4 producing Pseudomonas aeruginosa isolate 212886 after 18 hrs by CLSI broth microdilution method; conditions: isolate 212886, 18 h
# Pseudomonas aeruginosa [26] = assay: Antibacterial activity against IMP-4 producing Pseudomonas aeruginosa isolate 209471 after 18 hrs by CLSI broth microdilution method; conditions: isolate 209471, 18 h
# Pseudomonas aeruginosa [27] = assay: Antibacterial activity against IMP-4 producing Pseudomonas aeruginosa isolate 208247 after 18 hrs in presence of BPL by CLSI broth microdilution method; conditions: isolate 208247, 18 h; procedure, shortened: as §1
# Escherichia coli [28] = assay: Antibacterial activity against extended-spectrum beta-lactamase producing Escherichia coli isolate 106342 after 18 hrs in presence of BPL by CLSI broth microdilution method; conditions: isolate 106342, 18 h; procedure, shortened: as §1
# Escherichia coli [29] = assay: Antibacterial activity against extended-spectrum beta-lactamase producing Escherichia coli isolate 208687 after 18 hrs in presence of BPL by CLSI broth microdilution method; conditions: isolate 208687, 18 h; procedure, shortened: as §1
# Klebsiella pneumoniae [30] = assay: Selectivity index, ratio of MIC for against KPC-2 producing Klebsiella pneumoniae isolate 209632 to MIC for against KPC-2 producing Klebsiella pneumoniae isolate 209632 in presence of BPL
# Escherichia coli [31] = assay: Antibacterial activity against extended-spectrum beta-lactamase producing Escherichia coli isolate 209285 after 18 hrs in presence of BPL by CLSI broth microdilution method; conditions: isolate 209285, 18 h; procedure, shortened: as §1
# Escherichia coli [32] = assay: Antibacterial activity against extended-spectrum beta-lactamase producing Escherichia coli isolate 212648 after 18 hrs by CLSI broth microdilution method; conditions: isolate 212648, 18 h
# Pseudomonas aeruginosa [33] = assay: Antibacterial activity against IMP-4 producing Pseudomonas aeruginosa isolate 212886 after 18 hrs in presence of BPL by CLSI broth microdilution method; conditions: isolate 212886, 18 h; procedure, shortened: as §1
# Pseudomonas aeruginosa [34] = assay: Antibacterial activity against IMP-4 producing Pseudomonas aeruginosa isolate 209321 after 18 hrs by CLSI broth microdilution method; conditions: isolate 209321, 18 h
# Klebsiella pneumoniae [35] = assay: Antibacterial activity against KPC-2 producing Klebsiella pneumoniae isolate 212229 after 18 hrs by CLSI broth microdilution method; conditions: isolate 212229, 18 h
# Pseudomonas aeruginosa [36] = assay: Antibacterial activity against IMP-4 producing Pseudomonas aeruginosa isolate 207272 after 18 hrs by CLSI broth microdilution method; conditions: isolate 207272, 18 h
# Klebsiella pneumoniae [37] = assay: Antibacterial activity against KPC-2 producing Klebsiella pneumoniae isolate 212229 after 18 hrs in presence of BPL by CLSI broth microdilution method; conditions: isolate 212229, 18 h; procedure, shortened: as §1
# Escherichia coli [38] = assay: Antibacterial activity against extended-spectrum beta-lactamase producing Escherichia coli isolate 106342 after 18 hrs by CLSI broth microdilution method; conditions: isolate 106342, 18 h
# Klebsiella pneumoniae [39] = assay: Selectivity index, ratio of MIC for against KPC-2 producing Klebsiella pneumoniae isolate 212232 to MIC for against KPC-2 producing Klebsiella pneumoniae isolate 212232 in presence of BPL
# Klebsiella pneumoniae [40] = assay: Antibacterial activity against KPC-2 producing Klebsiella pneumoniae isolate 212232 after 18 hrs in presence of BPL by CLSI broth microdilution method; conditions: isolate 212232, 18 h; procedure, shortened: as §1
structure (smiles),measurement,setting,value
CC(C)C(O/N=C(\C(=O)NC1C(=O)N(S(=O)(=O)O)C12CCOCC2)c1csc(N)n1)c1cc(=O)c(O)cn1O (stereo not given),MIC,Klebsiella pneumoniae [1],4 µg/mL
same,MIC,Pseudomonas aeruginosa [2],64 µg/mL
same,MIC,Klebsiella pneumoniae [3],2 µg/mL
same,Selectivity Index,Escherichia coli [4],2
same,MIC,Pseudomonas aeruginosa [5],> 64 µg/mL
same,MIC,Klebsiella pneumoniae [6],1 µg/mL
same,MIC,Klebsiella pneumoniae [7],1 µg/mL
same,Selectivity Index,Escherichia coli [8],4
same,MIC,Escherichia coli [9],16 µg/mL
same,Selectivity Index,Escherichia coli [10],2
same,MIC,Klebsiella pneumoniae [11],4 µg/mL
same,Selectivity Index,Klebsiella pneumoniae [12],2
same,MIC,Pseudomonas aeruginosa [13],> 64 µg/mL
same,Selectivity Index,Escherichia coli [14],1
same,MIC,Escherichia coli [15],1 µg/mL
same,MIC,Escherichia coli [16],2 µg/mL
same,MIC,Escherichia coli [17],4 µg/mL
same,Selectivity Index,Klebsiella pneumoniae [18],4
same,Selectivity Index,Escherichia coli [19],4
same,MIC,Pseudomonas aeruginosa [20],> 64 µg/mL
same,Selectivity Index,Klebsiella pneumoniae [21],8
same,MIC,Klebsiella pneumoniae [22],4 µg/mL
same,MIC,Klebsiella pneumoniae [23],2 µg/mL
same,MIC,Escherichia coli [24],1 µg/mL
same,MIC,Pseudomonas aeruginosa [25],> 64 µg/mL
same,MIC,Pseudomonas aeruginosa [26],> 64 µg/mL
same,MIC,Pseudomonas aeruginosa [27],64 µg/mL
same,MIC,Escherichia coli [28],4 µg/mL
same,MIC,Escherichia coli [29],1 µg/mL
same,Selectivity Index,Klebsiella pneumoniae [30],4
same,MIC,Escherichia coli [31],8 µg/mL
same,MIC,Escherichia coli [32],8 µg/mL
same,MIC,Pseudomonas aeruginosa [33],> 64 µg/mL
same,MIC,Pseudomonas aeruginosa [34],> 64 µg/mL
same,MIC,Klebsiella pneumoniae [35],8 µg/mL
same,MIC,Pseudomonas aeruginosa [36],> 64 µg/mL
same,MIC,Klebsiella pneumoniae [37],1 µg/mL
same,MIC,Escherichia coli [38],8 µg/mL
same,Selectivity Index,Klebsiella pneumoniae [39],32
same,MIC,Klebsiella pneumoniae [40],0.06 µg/mL
